Sequences and labels used below:
B1: tRNA (parent)
chain: GUUCCGUUGGCGUAAUGGUAACGCGUCUCCCUCCUAAGGAGAAGACUGCGGGUUCGAGUCCCGUACGGAACG

Variants of B1 are the subject of this data set. The experiment in a line: yeast fitness, log relative to wild type (ln ratio); higher = fitter; tRNA-Arg(CCU), competitive growth, 37 C, 1 M NaCl. In a few lines:
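Fitness is the natural log of a genotype's generation count divided by that of the wild type. A combinatorial library of tRNA-Arg(CCU) variants sat on a HIS3 centromeric plasmid in BY4742 lacking the chromosomal gene, from two independent transformations. Pools grew 4 generations in SC-HIS at 30 °C, then ~6.5 generations (~26.5 h) in SC-HIS 1M NaCl at 37 °C, with three outputs per input. Generations came from OD-scaled log2 output/input frequency, inverse-variance weighted across replicates, with variants counted by 125 bp paired-end Illumina sequencing.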
For the variant AUUCCAUUGGCGUAAUGGUAACGCGUUUCCCUCCUAAGGAGAAGACUGCGGGUUCGAGUCCCGUACGGAGUG [G1A G6A C27U A70G C71U], the “yeast fitness (ln)” value was -0.332. With AUUCCAUUGGCGUAAUGGUAACGCGUUUCCCUCCUAAGGAGACGACUGCGGGUUCGAGUCCCGUACGGAAUG [G1A G6A C27U A43C C71U] the figure was -0.213. With AUUCCAUUGGCGUAAUGGUAACGCGUUUCCCUCCUAAGGAGAAGACUGCGGGUUCGAGUCCCGUAUGGAACG [G1A G6A C27U C66U], the “yeast fitness (ln)” value was -0.283. Regarding AUUCCAUUGGCGUAAUGGUAACGCGUUUCCCUCCUAAGGAGAAGACUGCGGGUUCGAGUCCCGUACGGAGCG [G1A G6A C27U A70G], the “yeast fitness (ln)” value is -0.34.

AUUCCAUUGGCGUAAUGGUAACGCGUUUCCCUCCUAAGGAGAAGACUGCGGGUUCGAGUCCCGUACGGAUCG [G1A G6A C27U A70U]: the “yeast fitness (ln)” value is -0.293.

Turning to AUUCCAUUGGCGUAAUGGUAACGCGUUUCCCUCCUAAGGAGACGAUUGCGGGUUCGAGUCCCGUAUGGGAUG [G1A G6A C27U A43C C46U C66U A69G C71U], the “yeast fitness (ln)” value was -0.499. In the case of AUUCCAUUGGCGUAAUGGUAACGCGUUUCCCUCCUAAGGAGAAGAUUGCGGGUUCGAGUCCCGUAAGGAAUG [G1A G6A C27U C46U C66A C71U] it was -0.11; in that of AUUCCAUUGGCGUAAUGGUAACGCGUUUCCCUCCUAAGGAGACGACUGCGGGUUCGAGUCCCGUAUGGAUUG [G1A G6A C27U A43C C66U A70U C71U], -0.381. With AUUCCAUUGGCGUAAUGGUAACGCGUUUCCCUCCUAAGGAGACGAUUGCGGGUUCGAGUCCCGUAUGGGUUG [G1A G6A C27U A43C C46U C66U A69G A70U C71U] the figure was -0.477; with AUUCCAUUGGCGUAAUGGUAACGCGUUUCCCUCCUAAGGAGAAGAUUGCGGGUUCGAGUCCCGUAAGGGGUG [G1A G6A C27U C46U C66A A69G A70G C71U], -0.145; with AUUCCAUUGGCGUAAUGGUAACGCGUUUCCCUCCUAAGGAGAAGAUUGCGGGUUCGAGUCCCGUACGGAAUG [G1A G6A C27U C46U C71U], -0.253. Turning to AUUCCAUUGGCGUAAUGGUAACGCGUUUCCCUCCUAAGGAGAAGAUUGCGGGUUCGAGUCCCGUAUGGGGUG [G1A G6A C27U C46U C66U A69G A70G C71U], the “yeast fitness (ln)” value was -0.698. AUUCCAUUGGCGUAAUGGUAACGCGUUUCCCUCCUAAGGAGACGACUGCGGGUUCGAGUCCCGUAUGGAAUG [G1A G6A C27U A43C C66U C71U]: the “yeast fitness (ln)” value was -0.505.

Regarding AUUCCAUUGGCGUAAUGGUAACGCGUUUCCCUCCUAAGGAGAAGACUGCGGGUUCGAGUCCCGUAUGGAGCG [G1A G6A C27U C66U A70G], the “yeast fitness (ln)” value was -0.187.

For the variant AUUCCAUUGGCGUAAUGGUAACGCGUUUCCCUCCUAAGGAGAAGACUGCGGGUUCGAGUCCCGUAUGGAUCG [G1A G6A C27U C66U A70U], the “yeast fitness (ln)” value was -0.431. With AUUCCAUUGGCGUAAUGGUAACGCGUUUCCCUCCUAAGGAGAAGACUGCGGGUUCGAGUCCCGUACGGGUUG [G1A G6A C27U A69G A70U C71U], the “yeast fitness (ln)” value was -0.504. Regarding AUUCCAUUGGCGUAAUGGUAACGCGUUUCCCUCCUAAGGAGACGAUUGCGGGUUCGAGUCCCGUAUGGAGCG [G1A G6A C27U A43C C46U C66U A70G], the “yeast fitness (ln)” value was -0.27.

Take AUUCCAUUGGCGUAAUGGUAACGCGUUUCCCUCCUAAGGAGACGAUUGCGGGUUCGAGUCCCGUAUGGAUCG [G1A G6A C27U A43C C46U C66U A70U]: the “yeast fitness (ln)” value is -0.318. AUUCCAUUGGCGUAAUGGUAACGCGUUUCCCUCCUAAGGAGACGACUGCGGGUUCGAGUCCCGUAUGGGGCG [G1A G6A C27U A43C C66U A69G A70G]: the “yeast fitness (ln)” value was -0.383. Turning to AUUCCAUUGGCGUAAUGGUAACGCGUUUCCCUCCUAAGGAGAAGACUGCGGGUUCGAGUCCCGUAUGGGGUG [G1A G6A C27U C66U A69G A70G C71U], the “yeast fitness (ln)” value is -0.442. With AUUCCAUUGGCGUAAUGGUAACGCGUUUCCCUCCUAAGGAGAAGAUUGCGGGUUCGAGUCCCGUACGGGGCG [G1A G6A C27U C46U A69G A70G] the figure was -0.224; with AUUCCAUUGGCGUAAUGGUAACGCGUUUCCCUCCUAAGGAGAAGAUUGCGGGUUCGAGUCCCGUACGGGUCG [G1A G6A C27U C46U A69G A70U], -0.24. For the variant AUUCCAUUGGCGUAAUGGUAACGCGUUUCCCUCCUAAGGAGAAGAUUGCGGGUUCGAGUCCCGUAUGGAACG [G1A G6A C27U C46U C66U], the “yeast fitness (ln)” value was -0.421. AUUCCAUUGGCGUAAUGGUAACGCGUUUCCCUCCUAAGGAGAAGACUGCGGGUUCGAGUCCCGUACGGAUUG [G1A G6A C27U A70U C71U]: the “yeast fitness (ln)” value is -0.23.

As for AUUCCAUUGGCGUAAUGGUAACGCGUUUCCCUCCUAAGGAGACGAUUGCGGGUUCGAGUCCCGUAUGGAGUG [G1A G6A C27U A43C C46U C66U A70G C71U], the “yeast fitness (ln)” value was -0.338.

With AUUCCAUUGGCGUAAUGGUAACGCGUUUCCCUCCUAAGGAGACGACUGCGGGUUCGAGUCCCGUAAGGGGUG [G1A G6A C27U A43C C66A A69G A70G C71U], the “yeast fitness (ln)” value was -0.299. As to AUUCCAUUGGCGUAAUGGUAACGCGUUUCCCUCCUAAGGAGACGAUUGCGGGUUCGAGUCCCGUAAGGAUUG [G1A G6A C27U A43C C46U C66A A70U C71U], the “yeast fitness (ln)” value was -0.209.

As for AUUCCAUUGGCGUAAUGGUAACGCGUUUCCCUCCUAAGGAGACGAUUGCGGGUUCGAGUCCCGUAUGGAAUG [G1A G6A C27U A43C C46U C66U C71U], the “yeast fitness (ln)” value is -0.166.

AUUCCAUUGGCGUAAUGGUAACGCGUUUCCCUCCUAAGGAGACGAUUGCGGGUUCGAGUCCCGUAUGGGUCG [G1A G6A C27U A43C C46U C66U A69G A70U]: the “yeast fitness (ln)” value was -0.471. In the case of AUUCCAUUGGCGUAAUGGUAACGCGUUUCCCUCCUAAGGAGACGAUUGCGGGUUCGAGUCCCGUAUGGGGCG [G1A G6A C27U A43C C46U C66U A69G A70G] it was -0.309; in that of AUUCCAUUGGCGUAAUGGUAACGCGUUUCCCUCCUAAGGAGAAGAUUGCGGGUUCGAGUCCCGUACGGAUUG [G1A G6A C27U C46U A70U C71U], -0.258; in that of AUUCCAUUGGCGUAAUGGUAACGCGUUUCCCUCCUAAGGAGAAGAUUGCGGGUUCGAGUCCCGUACGGGUUG [G1A G6A C27U C46U A69G A70U C71U], -0.36. With AUUCCAUUGGCGUAAUGGUAACGCGUUUCCCUCCUAAGGAGAAGAUUGCGGGUUCGAGUCCCGUACGGAACG [G1A G6A C27U C46U], the “yeast fitness (ln)” value was -0.143. Regarding AUUCCAUUGGCGUAAUGGUAACGCGUUUCCCUCCUAAGGAGACGAUUGCGGGUUCGAGUCCCGUAAGGAGUG [G1A G6A C27U A43C C46U C66A A70G C71U], the “yeast fitness (ln)” value is -0.293. Take AUUCCAUUGGCGUAAUGGUAACGCGUUUCCCUCCUAAGGAGACGACUGCGGGUUCGAGUCCCGUAAGGAGUG [G1A G6A C27U A43C C66A A70G C71U]: the “yeast fitness (ln)” value was -0.267. With AUUCCAUUGGCGUAAUGGUAACGCGUUUCCCUCCUAAGGAGAAGACUGCGGGUUCGAGUCCCGUACGGGGCG [G1A G6A C27U A69G A70G] the figure was -0.342; with AUUCCAUUGGCGUAAUGGUAACGCGUUUCCCUCCUAAGGAGAAGACUGCGGGUUCGAGUCCCGUACGGGUCG [G1A G6A C27U A69G A70U], -0.353. Take AUUCCAUUGGCGUAAUGGUAACGCGUUUCCCUCCUAAGGAGAAGAUUGCGGGUUCGAGUCCCGUACGGGAUG [G1A G6A C27U C46U A69G C71U]: the “yeast fitness (ln)” value was -0.238.

These data come from the RNAGym collection of RNA variant scans (doi:10.1038/s41586-018-0170-7).
